Measurements: ChEMBL document CHEMBL5584325, “Discovery of novel coumarin triazolyl and phenoxyphenyl triazolyl derivatives targeting amyloid beta aggregation-mediated oxidative stress and neuroinflammation for enhanced neuroprotection” (RSC Med Chem, 2024)
pIC50: −log10 of the molar value. Activity calls are given as the source filed them. The calls are words filed in the database; no cut-off is given here.

Columns and labels:
[1] = target: T1, Amyloid-beta precursor protein (Homo sapiens, UniProt P05067); test: Inhibition of amyloid beta (1 to 42) (unknown origin) aggregation at 100 uM incubated for 48 hrs by ThioflavinT staining based fluorescence assay relative to control
Method in brief: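 Compound in DMSO (1 μl of a 1 mM solution) mixed with 9 μl of 25 μM Aβ1–42 in Tris pH 7.4. Incubated 48 h at 37 °C without agitation, then 200 μl of 5 μM ThT added. Fluorescence read at ex 446/em 500 nm; % inhibition vs DMSO control, solvent blank subtracted.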

[2] = Octanol/water partition coefficient, log P of the compound incubated for 2 hrs under shaking condition by HPLC analysis; assay type: physicochemical
Method in brief: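 Shake-flask log P: 10 mM stock (DMSO, or octanol for highly lipophilic compounds) partitioned between mutually saturated octanol and water at three phase ratios. Shaken 2 h at 25 ± 1 °C, phases separated, each phase quantified by C18 HPLC-UV. Mobile phase 0.1% formic acid:methanol 40:60; log P averaged over the three ratios.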

[3] = target: T1, Amyloid-beta precursor protein; test: Inhibition of amyloid beta (1 to 42) (unknown origin) aggregation incubated for 48 hrs by ThioflavinT staining based fluorescence assay
[4] = tested on: BV-2; test: Cytotoxicity against mouse BV-2 cells assessed as reduction in cell viability at 10 to 200 uM measured after 24 hrs by MTT assay; assay type: toxicity, cell-based; conditions: bv-2, 24 h, dose 10-200 µM
Method in brief: (§1)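 BV-2 microglia grown in DMEM with 10% FBS, HEPES and Glutamax at 37 °C, 5% CO2, seeded overnight at 1 × 10^4 cells/well. Compound alone at 0–200 μM (range extended lower where needed) for 24 h. MTT 2 h at 37 °C, formazan dissolved in DMSO, A570 read. Used to pick non-toxic concentrations.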

[5] = tested on: BV-2; test: Cytotoxicity against mouse BV-2 cells assessed as reduction in cell viability at 150 uM measured after 24 hrs by MTT assay; assay type: toxicity, cell-based; conditions: bv-2, 24 h; method in brief: as §1
[6] = tested on: BV-2; test: Neuroprotective activity in amyloid beta (1 to 42)-induced cytotoxicity in mouse BV-2 cells assessed as cell viability at 150 uM measured after 24 hrs by MTT assay (reference value: 54.96 +/- 1.12%); assay type: functional; conditions: read-out: Activity
[7] = tested on: BV-2; test: Cytotoxicity against mouse BV-2 cells assessed as reduction in cell viability at 20 uM measured after 24 hrs by MTT assay; assay type: toxicity, cell-based; conditions: bv-2, 24 h; method in brief: as §1
[8] = tested on: BV-2; test: Neuroprotective activity in amyloid beta (1 to 42)-induced cytotoxicity in mouse BV-2 cells assessed as cell viability at 20 uM measured after 24 hrs by MTT assay (reference value: 54.96 +/- 1.12%); assay type: functional; conditions: read-out: Activity
[9] = tested on: BV-2; test: Cytotoxicity against mouse BV-2 cells assessed as reduction in cell viability at 40 uM measured after 24 hrs by MTT assay; assay type: toxicity, cell-based; conditions: bv-2, 24 h; method in brief: as §1
[10] = tested on: BV-2; test: Neuroprotective activity in amyloid beta (1 to 42)-induced cytotoxicity in mouse BV-2 cells assessed as cell viability at 40 uM measured after 24 hrs by MTT assay (reference value: 54.96 +/- 1.12%); assay type: functional; conditions: read-out: Activity
[11] = Induction of ROS generation in mouse BV-2 cells at 40 uM measured after 24 hrs by DCFH-DA staining based fluorescence assay; assay type: toxicity, cell-based; conditions: bv-2, 24 h
Method in brief: (§2)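 BV-2 cells seeded overnight at 1 × 10^4/well, compound alone (no Aβ). Cells loaded with 20 μM (final) DCFH-DA for 30 min at 37 °C, washed, then given conditioned medium for 24 h. Fluorescence read at ex […] nm. Expressed as % of control; n = 3 in triplicate, one-way ANOVA with LSD.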

[12] = tested on: BV-2; test: Neuroprotective activity in amyloid beta (1 to 42)-induced oxidative stress in mouse BV-2 cells assessed as intracellular ROS level at 40 uM measured after 24 hrs by DCFH-DA staining based fluorescence assay (reference value: 150.91 +/- 0.49%); assay type: functional
[13] = tested on: BV-2; test: Neuroprotective activity in amyloid beta (1 to 42)-induced inflammation in mouse BV-2 cells assessed as TNFalpha mRNA expression at 40 uM measured after 24 hrs by SYBR green staining based qRT-PCR analysis (reference value: 1.73 +/- 0.22%); assay type: functional
[14] = tested on: BV-2; test: Neuroprotective activity in amyloid beta (1 to 42)-induced inflammation in mouse BV-2 cells assessed as IL-1beta mRNA expression at 40 uM measured after 24 hrs by SYBR green staining based qRT-PCR analysis (reference value: 1.53 +/- 0.13%); assay type: functional
[15] = tested on: BV-2; test: Neuroprotective activity in amyloid beta (1 to 42)-induced inflammation in mouse BV-2 cells assessed as […] in IL-6 mRNA expression at 40 uM measured after 24 hrs by SYBR green staining based qRT-PCR analysis relative to control; assay type: functional
[16] = target: T1, Amyloid-beta precursor protein; test: Inhibition of amyloid beta (1 to 42) aggregation in mouse BV-2 cells exposed to amyloid-beta (1 to 42) (unknown origin) at 40 uM measured after 24 to 48 hrs by thioflavin T staining based fluorescence assay; assay type: cell-based; conditions: time 24-48 hrs
[17] = tested on: SH-SY5Y; test: Neuroprotective activity against human SH-SY5Y cells co-cultured with 40 uM compound pretreated BV-2 cells exposed to amyloid beta (1 to 42) assessed as cell viability measured after 24 hrs by MTT assay (reference value: 80.62 +/- 0.86%); assay type: functional; conditions: read-out: Activity
[18] = tested on: BV-2; test: Cytotoxicity against mouse BV-2 cells assessed as reduction in cell viability at 2.5 uM measured after 24 hrs by MTT assay; assay type: toxicity, cell-based; conditions: bv-2, 24 h; method in brief: as §1
[19] = tested on: BV-2; test: Neuroprotective activity in amyloid beta (1 to 42)-induced cytotoxicity in mouse BV-2 cells assessed as cell viability at 2.5 uM measured after 24 hrs by MTT assay (reference value: 54.96 +/- 1.12%); assay type: functional; conditions: read-out: Activity
[20] = Induction of ROS generation in mouse BV-2 cells at 2.5 uM measured after 24 hrs by DCFH-DA staining based fluorescence assay; assay type: toxicity, cell-based; conditions: bv-2, 24 h; method in brief: as §2
[21] = tested on: BV-2; test: Neuroprotective activity in amyloid beta (1 to 42)-induced oxidative stress in mouse BV-2 cells assessed as intracellular ROS level at 2.5 uM measured after 24 hrs by DCFH-DA staining based fluorescence assay (reference value: 150.91 +/- 0.49%); assay type: functional
[22] = tested on: BV-2; test: Neuroprotective activity in amyloid beta (1 to 42)-induced inflammation in mouse BV-2 cells assessed as TNFalpha mRNA expression at 2.5 uM measured after 24 hrs by SYBR green staining based qRT-PCR analysis (reference value: 1.73 +/- 0.22%); assay type: functional
[23] = tested on: BV-2; test: Neuroprotective activity in amyloid beta (1 to 42)-induced inflammation in mouse BV-2 cells assessed as IL-1beta mRNA expression at 2.5 uM measured after 24 hrs by SYBR green staining based qRT-PCR analysis (reference value: 1.53 +/- 0.13%); assay type: functional
[24] = tested on: BV-2; test: Neuroprotective activity in amyloid beta (1 to 42)-induced inflammation in mouse BV-2 cells assessed as change in IL-6 mRNA expression at 2.5 uM measured after 24 hrs by SYBR green staining based qRT-PCR analysis; assay type: functional, cell-based
[25] = target: T1, Amyloid-beta precursor protein; test: Inhibition of amyloid beta (1 to 42) aggregation in mouse BV-2 cells exposed to amyloid-beta (1 to 42) (unknown origin) at 2.5 uM measured after 24 to 48 hrs by thioflavin T staining based fluorescence assay; assay type: cell-based; conditions: time 24-48 hrs
[26] = tested on: BV-2; test: Neuroprotective activity in amyloid beta (1 to 42)-induced morphological changes in mouse BV-2 cells assessed as appearance of healthy cells at 2.5 uM; assay type: functional, cell-based
[27] = tested on: SH-SY5Y; test: Neuroprotective activity against human SH-SY5Y cells co-cultured with 2.5 uM compound pretreated BV-2 cells exposed to amyloid beta (1 to 42) assessed as cell viability measured after 24 hrs by MTT assay (reference value: 80.62 +/- 0.86%); assay type: functional; conditions: read-out: Activity
[28] = target: T1, Amyloid-beta precursor protein; test: Inhibition of amyloid beta (1 to 42) (unknown origin) aggregation assessed as reduction in amyloid beta fibril formation at 2.5 uM measured after 48 hrs by transmission electron microscopy
[29] = target: T1, Amyloid-beta precursor protein; test: Inhibition of amyloid beta (1 to 42) (unknown origin) aggregation assessed as appearance of collapsed amyloid beta fibrils at 2.5 uM measured after 48 hrs by transmission electron microscopy
[30] = tested on: BV-2; test: Neuroprotective activity in amyloid beta (1 to 42)-induced morphological changes in mouse BV-2 cells at 20 uM; assay type: functional, cell-based

T1 sequence (P05067 whole entry): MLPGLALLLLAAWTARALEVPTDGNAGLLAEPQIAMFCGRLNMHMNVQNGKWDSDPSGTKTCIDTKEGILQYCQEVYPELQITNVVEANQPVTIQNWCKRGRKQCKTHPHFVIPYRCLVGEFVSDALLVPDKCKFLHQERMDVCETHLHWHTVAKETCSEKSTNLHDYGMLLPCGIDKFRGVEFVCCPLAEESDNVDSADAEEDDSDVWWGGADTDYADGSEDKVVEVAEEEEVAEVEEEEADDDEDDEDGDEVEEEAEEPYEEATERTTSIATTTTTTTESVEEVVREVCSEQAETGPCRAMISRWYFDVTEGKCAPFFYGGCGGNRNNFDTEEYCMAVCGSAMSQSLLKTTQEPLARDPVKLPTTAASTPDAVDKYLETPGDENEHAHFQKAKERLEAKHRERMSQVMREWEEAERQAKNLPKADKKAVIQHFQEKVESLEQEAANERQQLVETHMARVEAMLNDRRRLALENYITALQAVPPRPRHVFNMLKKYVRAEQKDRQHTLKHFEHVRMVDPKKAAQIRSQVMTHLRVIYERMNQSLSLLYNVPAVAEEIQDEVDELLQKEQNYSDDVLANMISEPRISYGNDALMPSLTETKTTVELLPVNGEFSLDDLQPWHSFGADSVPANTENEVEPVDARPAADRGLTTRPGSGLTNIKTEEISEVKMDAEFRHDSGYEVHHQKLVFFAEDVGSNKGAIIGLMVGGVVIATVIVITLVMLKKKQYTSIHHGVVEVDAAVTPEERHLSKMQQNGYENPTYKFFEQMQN

SMILES | inhibition [1] [%] | logP at 2 h [2] | pIC50 [3] | other results
O=C(OCc1cn(-c2cc3ccccc3oc2=O)nn1)c1ccccc1O | < 50 | 2.65 | – | –
COc1cc(C(=O)NCc2cn(-c3cc4ccccc4oc3=O)nn2)ccc1O | < 50 | 1.95 | – | –
O=C(OCc1cn(-c2cc3ccccc3oc2=O)nn1)c1ccccc1 | < 50 | 2.38 | – | –
O=C(Cc1ccccc1[N+](=O)[O-])OCc1cn(-c2ccc(Oc3ccccc3)cc2)nn1 | > 50 | 4.29 | 4.44 | –
COc1cc(C(=O)OCc2cn(-c3ccc(Oc4ccccc4)cc3)nn2)ccc1O | > 50 | 4.47 | 8.52 | Activity [4]: Toxic
O=C(NCc1cn(-c2ccc(Oc3ccccc3)cc2)nn1)c1ccccc1O | < 50 | – | – | logP ([2]; 2 h): Not Determined(Insoluble)
O=C(NCc1cn(-c2ccc(Oc3ccccc3)cc2)nn1)c1ccccc1 | < 50 | 4.21 | – | Activity [5]: Non-Toxic; viability at 150 µM [6]: 31.6%
O=C(Cc1ccccc1[N+](=O)[O-])NCc1cn(-c2cc3ccccc3oc2=O)nn1 | > 50 | 1.9 | 4.94 | –
O=C(Cc1ccccc1[N+](=O)[O-])NCc1cn(-c2ccc(Oc3ccccc3)cc2)nn1 | > 50 | 3.76 | 4.16 | –
O=C(OCc1cn(-c2ccc(Oc3ccccc3)cc2)nn1)c1ccccc1O | < 50 | 5.18 | – | –
O=C(NCc1cn(-c2cc3ccccc3oc2=O)nn1)c1ccccc1O | < 50 | 2.02 | – | –
O=C(OCc1cn(-c2ccc(Oc3ccccc3)cc2)nn1)c1ccccc1 | > 50 | 5.19 | 5.33 | Activity [7]: Non-Toxic; viability at 20 µM [8]: 54.1%
O=C(Cc1ccccc1[N+](=O)[O-])OCc1cn(-c2cc3ccccc3oc2=O)nn1 | > 50 | 2.41 | 4.75 | –
COc1cc(/C=C/C(=O)CC(=O)/C=C/c2ccc(O)c(OC)c2)ccc1O | > 50 | – | – | –
COc1cc(C(=O)OCc2cn(-c3cc4ccccc4oc3=O)nn2)ccc1O | < 50 | 2.61 | – | –
COc1cc(/C=C/C(=O)NCc2cn(-c3cc4ccccc4oc3=O)nn2)ccc1O | < 50 | 2.65 | – | Activity [9]: Non-Toxic; viability at 40 µM [10]: 75.4%; Activity [11]: Non-Toxic; Activity [12]: 76.83%; Activity [13]: 0.64%; Activity [14]: 0.47%; Activity [15]: inactive; inhibition [16]: Active; viability at 40 µM [17]: 88.3%
COc1cc(/C=C/C(=O)OCc2cn(-c3cc4ccccc4oc3=O)nn2)ccc1O | > 50 | 2.64 | 8.10 | Activity [18]: Non-Toxic; viability at 2.5 µM [19]: 71.3%; Activity [20]: Non-Toxic; Activity [21]: 107.04%; Activity [22]: 1.09%; Activity [23]: 0.71%; Activity [24]: inactive; inhibition [25]: Active; Activity [26]: Active; viability at 2.5 µM [27]: 91.5%; inhibition [28]: Active; inhibition [29]: Active
O=C(NCc1cn(-c2cc3ccccc3oc2=O)nn1)c1ccccc1 | < 50 | 2.25 | – | –
COc1cc(/C=C/C(=O)NCc2cn(-c3ccc(Oc4ccccc4)cc3)nn2)ccc1O | > 50 | 4.44 | 7.40 | Activity [9]: Non-Toxic; viability at 40 µM [10]: 60.8%; Activity [11]: Non-Toxic; Activity [12]: 137.18%; Activity [14]: 0.05%; Activity [15]: 2.04%; inhibition [16]: Active; viability at 40 µM [17]: 87.2%
COc1cc(C(=O)NCc2cn(-c3ccc(Oc4ccccc4)cc3)nn2)ccc1O | > 50 | 4.26 | 5.94 | Activity [7]: Non-Toxic; viability at 20 µM [8]: 34.5%; Activity [30]: Active
